Assay results reported in ChEMBL document CHEMBL4000230, “Design, synthesis and biological evaluation of regioisomers of 666-15 as inhibitors of CREB-mediated gene transcription” (Bioorg Med Chem Lett, 2017).

Key:
MDA-MB-468 = assay: Cytotoxicity against human MDA-MB-468 cells assessed as growth inhibition after 72 hrs by MTT assay; format: functional; conditions: MDA-MB-468, 72 h
Outline: (§1)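 Growth inhibition read by MTT after 72 h incubation of the indicated cells with drug; GI50 taken from this assay.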

[1] = Inhibition of forskolin-stimulated CREB (unknown origin)-mediated gene transcription in HEK293T cells preincubated for 30 mins followed by forskolin-stimulation measured after 6 hrs by luciferase reporter gene assay; format: cell-based; conditions: Homo sapiens, HEK-293T
Outline: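 HEK 293T cells transfected with a renilla luciferase reporter driven by three tandem CRE copies. Treated with increasing compound concentrations (50 nM to 50 μM) for 30 min, then forskolin (10 μM) for 6 h, then luciferase measured. Luciferase normalized to lysate protein concentration. IC50 by non-linear regression of dose-response curves.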

MDA-MB-231 = assay: Cytotoxicity against human MDA-MB-231 cells assessed as growth inhibition after 72 hrs by MTT assay; format: functional; conditions: MDA-MB-231, 72 h; outline: as §1

IC50 [1] [µM] | SMILES | GI50 (MDA-MB-468) [µM] | GI50 (MDA-MB-231) [µM]
18.9 | NCCCOc1ccc2ccccc2c1C(=O)NCCOc1cc2ccccc2cc1C(=O)Nc1ccc(Cl)cc1O | 1.7 | 4.31
17.2 | NCCCOc1cc(C(=O)NCCOc2cc3ccccc3cc2C(=O)Nc2ccc(Cl)cc2O)cc2ccccc12 | 0.55 | 2.68
19 | NCCCOc1cc(C(=O)NCCOc2cc3ccccc3cc2C(=O)Nc2ccc(Cl)cc2O)c2ccccc2c1 | 1.65 | 3.82
24 | NCCCOc1c(C(=O)NCCOc2cc3ccccc3cc2C(=O)Nc2ccc(Cl)cc2O)ccc2ccccc12 | 1.93 | 3.12
